In ChEMBL document CHEMBL4706504, “Hit-to-lead optimization of a latency-associated nuclear antigen inhibitor against Kaposi's sarcoma-associated herpesvirus infections” (Eur J Med Chem, 2020):
The source made the active and inactive calls. The calls are words filed in the database; no cut-off is given here.

System: Human gammaherpesvirus 8
Assay: (§1) Inhibition of Kaposi's sarcoma herpesvirus C-terminal His-tagged oligomerization deficient LANA DBD (1008 to 1146 residues) K1055E/K1138S/K1140D/K1141D/R1039Q/R1040Q/A1121E/K1109A/D1110A mutant expressed in Escherichia coli BL21(DE3) assessed as inhibition of LANA interaction with 5'-Dy682-labeled viral DNA LBS1 probe at 500 uM preincubated with LANA-DBD for 60 mins followed by addition of DNA probe and measured after 30 mins by Electrophoretic mobility shift assay
Conditions: time 90.0 min

SMILES | inhibition [%]
Cc1cc(-c2ccccc2O)ncc1-n1cc(-c2ccc(C(=O)O)cc2)nn1 | 100

System: Human gammaherpesvirus 8
Assay: as §1, with “fluorescently-labelled” for “5'-Dy682-labeled”, “LBS2” for “LBS1”, “90” for “30”, “flourescence polarization” for “Electrophoretic mobility shift”
Conditions: time 150.0 min

SMILES | inhibition
COc1ccccc1-c1cncc(-n2cc(-c3ccc(C(=O)O)cc3)nn2)c1 | inactive
CCOC(=O)c1ccc(-c2cn(-c3cccnc3)nn2)cc1 | inactive
OCc1ccc(-c2cn(-c3cccnc3)nn2)cc1 | inactive
COc1cc(F)cc(-c2cncc(-n3cc(-c4ccc(C(=O)O)cc4)nn3)c2)c1 | inactive
CNc1ccc(-n2cc(-c3ccc(C(=O)O)cc3)nn2)cn1 | inactive
O=C(O)c1ccc(-c2cn(-c3cccnc3)nn2)cc1Cl | inactive
Cc1ccc(-c2cncc(-n3cc(-c4ccc(C(=O)O)cc4)nn3)c2)cc1C | inactive
Cc1cnccc1-n1cc(-c2ccc(C(=O)O)cc2)nn1 | inactive
O=C(O)c1ccc(-c2cn(-c3ccc(Oc4ccccc4)nc3)nn2)cc1 | inactive
O=C(O)c1ccc(-c2cn(-c3cncc(F)c3)nn2)cc1 | inactive
CC(=O)Nc1ccc(-c2cn(-c3cccnc3)nn2)cc1 | inactive
NC(=O)c1ccc(-c2cn(-c3cccnc3)nn2)cc1 | inactive
O=C(O)c1ccc(-c2cn(-c3ccc(Oc4ccccc4)cc3)nn2)cc1 | inactive
COc1ccc(-c2cncc(-n3cc(-c4ccc(C(=O)O)cc4)nn3)c2)cc1 | inactive
COC(=O)c1ccc(-c2cn(-c3cccnc3)nn2)cc1 | inactive

System: not listed separately
Assay: as §1, with “probe” for “probe at 500 uM”
Set-up: species or system Human gammaherpesvirus 8
Conditions: not given

SMILES | IC50 [µM]
Cc1cc(-c2ccccc2O)ncc1-n1cc(-c2ccc(C(=O)O)cc2)nn1 | 156

System: not listed separately
Assay: as §1, with “fluorescently-labelled” for “5'-Dy682-labeled”, “LBS2” for “LBS1”, “probe” for “probe at 500 uM”, “90” for “30”, “flourescence polarization” for “Electrophoretic mobility shift”
Set-up: species or system Human gammaherpesvirus 8
Conditions: not given
Outline: (§2)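 FP competition of DNA binding, using the oligomerization-deficient LANA DBD mutant (aa 1008-1146, nine point mutations). Probes were LBS1, LBS2 or LBS3. Values are IC50 from the average of duplicates ± standard deviation.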

SMILES | IC50 [µM]
CC(C)Nc1ccc(-n2cc(-c3ccc(C(=O)O)cc3)nn2)cn1 | > 250
O=C(O)c1ccc(-c2cn(Cc3cccnc3)nn2)cc1 | > 250
O=C(O)c1ccc(-c2cn(-c3cncc(-c4ccc(F)c(F)c4)c3)nn2)cc1 | > 250
O=C(O)c1ccc(-c2cn(-c3cncc(-c4ccc(CO)cc4)c3)nn2)cc1 | > 250
Nc1ccc(-c2cn(-c3cccnc3)nn2)cc1 | > 250
O=C(O)c1cccc(-c2cn(-c3cccnc3)nn2)c1 | > 250
COC(=O)c1ccc2cncc(-n3cc(-c4ccc(C(=O)O)cc4)nn3)c2c1 | > 250
O=C(O)c1ccc(-c2cn(-c3cncc(-c4ccccc4)c3)nn2)cc1 | > 250
N#Cc1ccc(-c2cn(-c3cccnc3)nn2)cc1 | > 250
O=C(O)c1ccc(-c2cn(-c3cncc(-c4cccc(CO)c4)c3)nn2)cc1 | > 250
Cc1cc(Cl)ncc1-n1cc(-c2ccc(C(=O)O)cc2)nn1 | > 250
Cc1cc(-c2ccccc2O)ncc1-n1cc(-c2ccc(C(=O)O)cc2)nn1 | 21

System: Human gammaherpesvirus 8
Assay: Inhibition of Kaposi's sarcoma herpesvirus wild type LANA CTD (934 to 1162 residues) expressed in Escherichia coli BL21 (DE3) assessed as inhibition of LANA interaction with 5'-Dy682-labeled viral DNA LBS1 probe at 250 uM preincubated with LANA CTD for 60 mins followed by addition of DNA probe and measured after 30 mins by Electrophoretic mobility shift assay
Conditions: time 90.0 min

SMILES | inhibition
Cc1cc(-c2ccccc2O)ncc1-n1cc(-c2ccc(C(=O)O)cc2)nn1 | inactive

System: not listed separately
Assay: as §1, with “fluorescently-labelled” for “5'-Dy682-labeled”, “probe” for “probe at 500 uM”, “90” for “30”, “flourescence polarization” for “Electrophoretic mobility shift”
Set-up: species or system Human gammaherpesvirus 8
Conditions: not given
Outline: as §2

SMILES | IC50 [µM]
Cc1cc(-c2ccccc2O)ncc1-n1cc(-c2ccc(C(=O)O)cc2)nn1 | 30

System: not listed separately
Assay: as §1, with “fluorescently-labelled” for “5'-Dy682-labeled”, “LBS3” for “LBS1”, “probe” for “probe at 500 uM”, “90” for “30”, “flourescence polarization” for “Electrophoretic mobility shift”
Set-up: species or system Human gammaherpesvirus 8
Conditions: not given
Outline: as §2

SMILES | IC50 [µM]
Cc1cc(-c2ccccc2O)ncc1-n1cc(-c2ccc(C(=O)O)cc2)nn1 | 34
